eIF4H inh – human eIF4H binding inhibitors, primary screen, translation initiation inhibitor project, biochemical, uHTS, fluorescence polarization. inhibition, % at 35 µM. AID 2012, 2009. 0.94% of 290,000 active. eIF4H fluorescence polarization binding assay;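 further: calls also rest on retests at 20 µM and on dose response follow-up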
MLLE-PAM2 inh – inhibitors of PABP1 MLLE–PAM2 peptide binding, primary screen, biochemical, fluorescence polarization, FITC-PAM2, GST-MLLE; inhibition, % at 20 µM; 0.36% of 360,000 active; AID 588489, 2011; in the data active means inhibition above about 35%, passing the limit was not always enough;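 further: plate controls were DMSO wells with GST-MLLE for no effect and wells lacking GST-MLLE protein for full effect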
MT1-MMP act inh – blockers of MT1-MMP proenzyme processing, primary screen, HT1080 RFP-PRO-GFP cells, GFP/RFP fluorescence | Matrix metalloproteinase-14 (Homo sapiens), P50281 | GFP/RFP ratio fluorescence, overnight; percent of plate control window, DMSO zero | GFP/RFP ratio change, % at 20 µM | 0.061% of 360,000 active | AID 651647, 2012;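 active means GFP/RFP ratio change of at least 30% with cell ATP level not reduced by more than half and red fluorescence within 50% of control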
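Assay system: HT1080 cells carrying an RFP-PRO-GFP reporter | Dosing: Single dose of 20 µM compound, 1% DMSO final | Incubation: Cells overnight before dosing, compound overnight, 37 °C, 5% CO2 | Evaluation: GFP/RFP fluorescence ratio | Control set: DMSO and RFP-L50D-GFP cell wells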
PABP FP inh – PABP poly(A) RNA binding inhibitors, primary screen, biochemical, fluorescence polarization, uHTS. Polyadenylate-binding protein 1 (Homo sapiens), P11940. 1% of 290,000 active. AID 2014, 2009. calls only at 35 µM;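 further: calls also rest on retests at 20 µM and on dose response follow-up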
SKN-1 block – suppressors of acrylamide-induced Pgst-4::GFP reporter in worms, primary screen, SKN-1 inhibitor project, whole organism, uHTS, GFP/RFP fluorescence ratio, strain VP596 | inhibition, % at 21.8 µM | C. elegans VP596 Pgst-4::GFP/RFP ratio, 24 h | 0.49% of 360,000 active;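 active means interference check ratio from 0.5 to 1.5 plus GFP to RFP signal ratio inhibition reaching or exceeding a fixed threshold, cut at about 30% in these data, passing the limit was not always enough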
* hit, by the source's call; i = inactive; ? = inconclusive; . = no result shown; + = active, no number; ! = not active in a repeat. In the library only some 1.8% were active in any assay of this set; here they are far more common. Unless noted, how the calls were made is not given here.

SMILES	eIF4H inh	MLLE-PAM2 inh	MT1-MMP act inh	PABP FP inh	SKN-1 block
COc1cc2c(cc1O)C[C@H]1NCCc3cc4c(c-2c31)OCO4	64*	-6	3	+	24
CCCC1(CCO)C(=O)NC(=S)NC1=O	.	11	5	.	-7
O=c1[nH]c(=O)n(-c2ccccc2)c(O)c1/C=C1/C(c2ccccc2)=Nc2ccccc21	?	-13	-4	i	36*
Cc1ccc2[nH]c3c(c2c1)CN(C(=O)CN1C[C@H]2C[C@@H](C1)c1cccc(=O)n1C2)CC3	69	16	-9	+	9
CC(C)NC1C2CCC(CC2)C1(O)c1ccc(Cl)c(Cl)c1 (configuration not stated)	.	0	3	.	11
NC(=S)c1cn(C2OC(CO)C(O)C2O)c2ncnc(N)c12 (configuration not stated)	-3	43*	-37	i	-15
O=c1[nH]c(=O)n(-c2ccccc2)c(O)c1N=Nc1ccc(Br)cc1	2.1*	-1	10	i	-14
O=C(CN1CCOCC1)c1cccc2ccccc12	18	6	-6	i	38*
COC(=O)C1=C(c2ccc(OC(F)(F)F)cc2)C[C@@H]2CC[C@H]1N2C(=O)NCCNC(C)=O	.	-12	-1	.	17
COc1ccc(CC2C(=O)N(C)C(=O)N(C)C2=O)c(OC)c1	-3	42*	-2	i	16
CN1CCC2(CC1)C(C#N)=C(N)NC(S)=C2C#N	55*!	-70	-34	+	-2
O=C1NC(=O)N(Cc2ccco2)C(=O)/C1=C\c1cccn1CCOc1ccc(Cl)cc1	?	-21	-20	i	-27
COc1ccc(CC2NCC(O)C2OC(C)=O)cc1 (configuration not stated)	.	9	-34	.	0
C[CH2][Hg][S]c1ccccc1C(=O)O	.	23	9	.	38*
CN(C)[C@@H]1C(=O)C(C(N)=O)=C(O)[C@@]2(O)C(=O)C3=C(O)c4c(O)cccc4[C@@](C)(O)[C@H]3[C@H](O)[C@@H]12	87*	18	-7	+	4
O=C1CC(=O)N(c2cccc(Br)c2)C(=O)N1	77	-37	-11	+	-2
CC12Cc3cn[nH]c3C=C1CCC1C2CCC2(C)C1CCC2(C)O (configuration not stated)	.	12	2	.	29
O=C1C2CC(CN3CCCCC23)C2CCCCN12 (configuration not stated)	.	-6	1	.	6
O=C1NC(=S)NC(=O)C1=Cc1ccc2c(c1)CCN2CCCCl	68*	-23	-2	+	38*
CCCc1nc2ccccc2c(=O)n1-c1ccc(OC)cc1	-8	-12	-3	i	37*
O=C1NCN(c2ccccc2)C12CCN(C(c1cc3ccccc3o1)c1nnnn1C1CCCCC1)CC2 (configuration not stated)	.	-6	-2	.	-4
N#CCCn1cc(C(=O)Nc2ccccc2Br)c(-c2ccc3c(c2)OCCO3)n1	+	-9	-1	i	-1
COC(=O)C12OCC34C(CC5C(C)=C(O)C(=O)CC5(C)C3C(O)C1O)OC(=O)C(OC(=O)/C=C(\C)C(C)C)C24 (configuration not stated)	.	5	-43	.	56*
CCCCn1c(O)c(/C=C2/C=CC=N2)c(=O)[nH]c1=O	-6	-7	-19	i	8
COc1c2c(cc3c1OCO3)CCN(C)C2	.	-5	3	.	9
SMILES	eIF4H inh	MLLE-PAM2 inh	MT1-MMP act inh	PABP FP inh	SKN-1 block
O=C(Cn1ncc2c3ccccc3n(Cc3cccc(Cl)c3)c2c1=O)N1CCC2(CC1)OCCO2	73*	-22	-2	+	-11
O=C1NC(=O)N(Cc2ccco2)C(=O)/C1=C/c1ccc(-c2cccc([N+](=O)[O-])c2)o1	78*	0	2	+	-7
Cn1c(O)c(/C=C2\C=Nc3ccccc32)c(=O)n(C)c1=O	?	-20	-25	?	51
COC(=O)C1=C(c2ccc(Cl)c(C(F)(F)F)c2)C[C@@H]2CC[C@H]1N2C(=O)N1CCC(C)CC1	.	4	-4	.	3
Cc1cccc(OCCn2cccc2/C=C2/C(=O)NC(=O)N(Cc3ccco3)C2=O)c1	53*	-27	-13	+	-16
CCCCCN1C(=O)c2ccccc2[C@@]2(C(=O)OCC)Cc3cc(OC)ccc3[C@@H]12	.	.	-13	.	7
C[C@@H]1CN([C@@H](C)CO)C(=O)CCCn2nncc2CO[C@@H]1CN(C)C(=O)Oc1cccc2ccccc12	.	-6	-2	.	3
CC=C(CC)C1(CCC)C(=O)NC(=S)NC1=O	.	14	0	.	-2
COc1cc2c(cc1OC)-c1c(OC)c(OC)cc3c1C(C2)N(C)CC3 (configuration not stated)	27	-9	9	i	12
O=C1C(Cl)=CC(=Nc2ccc(O)cc2)C=C1Cl	.	46*	3	.	14
CCC(=O)C(CCN1CCOCC1)(c1ccccc1)c1ccccc1	.	-6	0	.	-5
Cn1c(O)c(C(c2ccccn2)c2c(O)n(C)c(=S)n(C)c2=O)c(=O)n(C)c1=S	57*	14	.	i	-18
CC[n+]1c(-c2ccccc2)c2cc(N)ccc2c2ccc(N)cc21	.	79*	65	.	87
O=C(NN=Cc1ccc(N(CCCl)CCCl)cc1)C(=O)c1c[nH]c2ccccc12	.	-4	-5	.	-2
Nc1ncnc2c1ccn2[C@@H]1O[C@H](CO)[C@@H](O)[C@H]1O	.	-1	-19	.	8
CC(=O)N(C1=NCCCS1)c1ccc(Cl)cc1	3	3	-2	i	9
COC(=O)C1=Nc2ccccc2/C1=C\c1c(O)n(C)c(=O)n(C)c1=O	63	-25	-7	+	11
CN1CC[C@]23c4c5ccc(O)c4OC2[C@H](O)C=CC3[C@H]1C5 (some centres not stated)	.	0	0	.	1
CCC1(C)OC(c2ccccc2)=C/C(=C/C=C2C(=O)NC(=O)NC2=O)O1 (configuration not stated)	?	-125	-112	i	48*
N#CCCn1cc(C(=O)NCc2ccccc2)c(-c2ccc3c(c2)OCCO3)n1	2	7	-3	i	13

Source: PubChem BioAssay (Sanford-Burnham Center for Chemical Genomics)
